The values below come from publication PMC6690763 (Bioorganic & medicinal chemistry letters, 2019).

The test system of data set [1] is latent EBV in MutuI cells. Particulars: typical; cited from earlier work.
The subject of data set [2] is latent EBV in MutuI cells. Kind of data set: EBV lytic reactivation, MutuI cell based assay. On the set-up: species or system Epstein-Barr virus. Particulars: for potency in EBV reactivation relative to 12: analogs of 12.
Data set [3] can be described thus: solubility on formulation. Particulars: for solubility when formulated: 10% DMSO/ 10% solutol/ 80% PBS formulation mixture; for water solubility (ease of formulation): PEG moiety instead of methoxy in the B ring. It counts as physicochemical.
The subject of data set [4] is latent EBV in SNU719 gastric carcinoma tumors. The experiment in a line: SNU719 gastric carcinoma xenograft, BZLF1 immunoblot of tumors. The following applies: NSG mice, 30 mg/kg i.p. once per day, 4 days. It counts as in vivo. The method, boiled down:
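SNU719 gastric carcinoma cells (1×10^7) injected subcutaneously into left and right flanks of NSG mice (both sexes, 8-10 weeks old). From 28 days post-injection, test compound given i.p. at 30 mg/kg once daily; controls were vehicle (5% DMSO/5% Solutol) and PBS. Tumors collected after 4 days of treatment and homogenized. Immunoblot for lytic BZLF1 (Z), with β-actin as loading control.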
On the technique in general: Immunoblotting shows a protein as a band on a membrane.

A short description of another data set: plasma stability, mouse. It is filed as in vitro ADME.
Another data set in a line: plasma stability, human. It counts as in vitro ADME.
Data set [5] in a line: liver microsomal stability, mouse. It counts as in vitro ADME. Particulars: microsomes. A general note: Liver microsomes are a subcellular fraction often used to study metabolism.
A short description of data set [6]: liver microsomal stability, human. It is filed as in vitro ADME. The following applies: microsomes.
The next data set concerns EBV-positive cells. Particulars: combination with Ganciclovir; cited from earlier work.
The next data set has as its system latent EBV. The experiment in a line: cell based reactivation, Western blot analysis. Particulars: compared with methoxy substituted counterparts; data not shown. Details: species or system Epstein-Barr virus.

On to `CCCC(=O)[O-].[Na+]` [NaB, sodium butyrate], for which, in data set [1], the “concentration required to trigger the latent to lytic switch” value was “millimolar concentrations”.

For the compound `COc1cccc(C(=O)N2CCc3c([nH]c4ccc(Cl)cc34)C2c2ccc(O)cc2)c1` (stereo not drawn) [Compound 20], the “potency in EBV reactivation relative to 12” value in data set [2] is on record as “maintained potency”. In addition, in data set [3], the solubility when formulated result is given as “more soluble”. In data set [4], the “EBV reactivation in tumors (presence of lytic protein BZLF1)” value was “modestly reactivates EBV”.

Consider `COc1ccc(C2c3[nH]c4ccc(Cl)cc4c3CCN2C(=O)c2cccc(CN3CCOCC3)c2)cc1` (stereo not drawn) [Compound 18], for which the “potency in EBV reactivation relative to 12” value in data set [2] is on record as “maintained potency”. Also, the solubility when formulated result in data set [3] was “more soluble”.

Consider `COC(=O)c1ccccc1NC(=O)N1CCc2c([nH]c3ccc(Cl)cc23)C1c1ccc(OC)cc1` (stereo not drawn) [Compound C60], for which the EC50 in [2] (human gammaherpesvirus 4, MUTU-I, read-out: potency in cells) fell in the range of 150 to 200 nM. In addition, the “Plasma Stability Mouse” value in the data set “plasma stability, mouse” is more than 6 h. Further, the “Plasma Stability Human” value in “plasma stability, human” is more than 6 h. Further, the “Liver Microsomal Stability Mouse CLint” value in data set [5] is on record as less than 0.5. Further, in data set [6], the “Liver Microsomal Stability Human CLint” value is 0.93. For the same compound, the “synergy with GCV in killing EBV-positive cells” value in the data set with EBV-positive cells was “functions synergistically with Ganciclovir (GCV) to selectively kill EBV-positive cells”.

Turning to `CCCCCCCCCCCCCC(=O)O[C@@H]1[C@@H](C)[C@@]2(O)[C@@H](C=C(CO)C[C@]3(O)C(=O)C(C)=C[C@@H]23)[C@@H]2C(C)(C)[C@]12OC(C)=O` [TPA, 12-O-tetradecanoylphorbol-13-acetate], the “concentration required to trigger the latent to lytic switch” value in data set [1] is “millimolar concentrations”.

Turning to `COCCOCCOCCOc1ccc(C2c3[nH]c4ccc(Cl)cc4c3CCN2C(=O)Nc2ccccc2Cl)cc1` (stereo not drawn) [Compound 22], in data set [3], the “water solubility (ease of formulation)” value is given as “significantly improved water solubility”. The “activity by Western blot analysis” value with latent EBV is given as “comparable activity to their methoxy substituted counterparts”.

For the compound `O=C(c1cccc(CN2CCOCC2)c1)N1CCc2c([nH]c3ccc(Cl)cc23)C1c1ccc(Cl)cc1` (stereo not drawn) [Compound 19], the “potency in EBV reactivation relative to 12” value in [2] is “maintained potency”. For the same compound, the solubility when formulated result in data set [3] was “more soluble”.

Turning to `COc1ccc(C2c3[nH]c4ccc(Cl)cc4c3CCN2C(=O)c2cccc(OC)c2)cc1` (stereo not drawn) [Compound 12], in “plasma stability, mouse”, the “Plasma Stability Mouse” value is more than 6 h. Besides, in “plasma stability, human”, the “Plasma Stability Human” value was more than 6 h.

For the compound `COCCOCCOCCOc1ccc(C2c3[nH]c4ccc(Cl)cc4c3CCN2C(=O)Nc2ccccc2C(=O)OC)cc1` (stereo not drawn) [Compound 21], the “water solubility (ease of formulation)” value in data set [3] is listed as “significantly improved water solubility”. In the data set with latent EBV, the “activity by Western blot analysis” value is “comparable activity to their methoxy substituted counterparts”.
